The text below walks through data of ChEMBL document CHEMBL4706680, “Small-Molecule HSP27 Inhibitor Abolishes Androgen Receptors in Glioblastoma” (J Med Chem, 2021).

Calls of active or inactive are those of the source. The calls are words filed in the database; no cut-off is given here.

In data set [1] the target is Heat shock protein beta-1 (Homo sapiens) (UniProt P04792). Conditions: T98G, dose 10.0 nM, time 12.0 hrs.
In another data set the test system is U-87 MG. As to the kind of experiment: Antiproliferative activity against human U87 cells assessed as reduction in cell viability incubated for 48 hrs by MTT assay. In kind it is functional, cell-based, U-87MG ATCC. The gist of the method:
(§1)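 MTT assay; 3000 cells/well in RPMI 1640 or DMEM with 10% FBS, seeded 24 h, then exposed 48 h to a range of concentrations in DMSO (final ≤0.1%); vehicle controls. MTT 1 mg/mL for 2 h at 37 °C, dye dissolved in DMSO, absorbance 570 nm; eight replicates; IC50 by nonlinear regression.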
On the technique in general: Tetrazolium dyes change colour on reduction, which living cells bring about.

Data set [2] in a line: Toxicity in CD1 mouse assessed as effect on PLT at 80 mg/kg/day, ip administered thrice weekly by hematology analyzer. To be noted: in vivo, 72 h, time 3 day. Format: organism-based. The method in brief: (§2)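 Male CD-1 mice, four per group, given 80 mg/kg in PBS IP three times weekly; vehicle DMSO. Mice were euthanized when toxicity signs appeared, otherwise at day 10. Body weight was recorded at first and last dosing days. Non-fasted cardiac blood was taken after euthanasia for an automated hematology analyzer.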

The test system of the next data set is A 172. As to the kind of experiment: Antiproliferative activity against human A 172 cells assessed as reduction in cell viability incubated for 48 hrs by MTT assay. Conditions: A 172, 48 h. In kind it is functional, cell-based. The gist of the method: as §1
Data set [3] can be described thus: Toxicity in CD1 mouse assessed as effect on RBC count at 80 mg/kg/day, ip administered thrice weekly by hematology analyzer. To be noted: in vivo, 72 h, time 3 day. In kind it is organism-based. The gist of the method:
as §2

The next data set relates to U-251. As to the kind of experiment: Antiproliferative activity against human U-251 cells assessed as reduction in cell viability incubated for 48 hrs by MTT assay. Format: functional, cell-based. Conditions: U-251, 48 h. The method in brief: as §1
Data set [4] is described as follows: Toxicity in CD1 mouse assessed as induction of dehydration at 80 mg/kg/day, ip administered thrice weekly and observed at day 5 to 7. In kind it is organism-based. Conditions: in vivo, 72 h, time 3 day. The method in brief:
as §2

The nature of data set [5]: Toxicity in CD1 mouse assessed as effect on MCHC count at 80 mg/kg/day, ip administered thrice weekly by hematology analyzer. To be noted: in vivo, 72 h, time 3 day. Format: organism-based. The method in brief: as §2
Data set [6] in a line: Toxicity in CD1 mouse assessed as effect on MCV count at 80 mg/kg/day, ip administered thrice weekly by hematology analyzer. In kind it is organism-based. To be noted: in vivo, 72 h, time 3 day. The method in brief:
as §2

Data set [7] is described as follows: Toxicity in CD1 mouse assessed as effect on basophil count at 80 mg/kg/day, ip administered thrice weekly by hematology analyzer. Format: organism-based. To be noted: in vivo, 72 h, time 3 day. The method in brief:
as §2

A further data set has as its system T98G. As to the kind of experiment: Antiproliferative activity against human T98G cells overexpressing AR assessed as reduction in cell viability incubated for 48 hrs by MTT assay. Format: functional, cell-based. The method in brief: as §1
Data set [8] can be described thus: Toxicity in CD1 mouse assessed as effect on RDW-CV at 80 mg/kg/day, ip administered thrice weekly by hematology analyzer. Format: organism-based. Conditions: in vivo, 72 h, time 3 day. The method in brief:
as §2

The nature of data set [9]: Toxicity in CD1 mouse assessed as effect on hematocrit count at 80 mg/kg/day, ip administered thrice weekly by hematology analyzer. In kind it is organism-based. Conditions: in vivo, 72 h, time 3 day. The method in brief:
as §2

Data set [10] can be described thus: Toxicity in CD1 mouse assessed as effect on WBC count at 80 mg/kg/day, ip administered thrice weekly by hematology analyzer. Conditions: in vivo, 72 h, time 3 day. Format: organism-based. The gist of the method: as §2
Data set [11] is described as follows: Toxicity in CD1 mouse assessed as effect on eosinophil count at 80 mg/kg/day, ip administered thrice weekly by hematology analyzer. To be noted: in vivo, 72 h, time 3 day. In kind it is organism-based. The gist of the method:
as §2

A short description of data set [12]: Toxicity in CD1 mouse assessed as reduction in food consumption at 80 mg/kg/day, ip administered thrice weekly and observed at day 5 to 7. In kind it is organism-based. To be noted: in vivo, 72 h, time 3 day. The method in brief: as §2
Data set [13] can be described thus: Toxicity in CD1 mouse assessed as effect on monocytes at 80 mg/kg/day, ip administered thrice weekly by hematology analyzer. In kind it is organism-based. To be noted: in vivo, 72 h, time 3 day. The gist of the method: as §2
Data set [14] can be described thus: Toxicity in CD1 mouse assessed as decrease in body weight at 80 mg/kg/day, ip administered thrice weekly and observed at day 5 to 7. Format: organism-based. Conditions: in vivo, 72 h, time 3 day. The method in brief:
as §2

Data set [15] in a line: Toxicity in CD1 mouse assessed as effect on lymphocyte at 80 mg/kg/day, ip administered thrice weekly by hematology analyzer. To be noted: in vivo, 72 h, time 3 day. Format: organism-based. The gist of the method: as §2
Data set [16] can be described thus: Toxicity in CD1 mouse assessed as effect on MCH count at 80 mg/kg/day, ip administered thrice weekly by hematology analyzer. To be noted: in vivo, 72 h, time 3 day. In kind it is organism-based. The method in brief: as §2
A short description of data set [17]: Toxicity in CD1 mouse assessed as effect on MPV at 80 mg/kg/day, ip administered thrice weekly by hematology analyzer. In kind it is organism-based. To be noted: in vivo, 72 h, time 3 day. The method in brief: as §2
Data set [18] can be described thus: Toxicity in CD1 mouse assessed as effect on neutrophils count at 80 mg/kg/day, ip administered thrice weekly by hematology analyzer. Format: organism-based. Conditions: in vivo, 72 h, time 3 day. The method in brief:
as §2

A short description of data set [19]: Toxicity in CD1 mouse assessed as effect on hemoglobin count at 80 mg/kg/day, ip administered thrice weekly by hematology analyzer. In kind it is organism-based. To be noted: in vivo, 72 h, time 3 day. The gist of the method:
as §2

Data set [20] can be described thus: Toxicity in CD1 mouse assessed as decrease in body weight at 80 mg/kg/day, ip administered thrice weekly and measured at day 10. Format: organism-based. Conditions: in vivo, 72 h, time 3 day. The method in brief:
as §2

Data set [21] is described as follows: Toxicity in CD1 mouse assessed as acute pain at 80 mg/kg/day, ip administered thrice weekly and measured at day 10. Format: organism-based. Conditions: in vivo, 72 h, time 3 day. The method in brief:
as §2

Data set [22] in a line: Dissociation constant, pKa of the compound. In kind it is physicochemical.

Sequence of Heat shock protein beta-1 (Homo sapiens) (P04792 whole entry): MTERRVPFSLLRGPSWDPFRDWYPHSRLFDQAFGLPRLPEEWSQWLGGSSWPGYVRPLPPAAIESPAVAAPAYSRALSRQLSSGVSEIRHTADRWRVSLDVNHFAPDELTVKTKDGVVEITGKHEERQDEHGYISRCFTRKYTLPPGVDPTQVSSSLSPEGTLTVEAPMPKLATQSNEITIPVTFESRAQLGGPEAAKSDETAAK

`C[C@]12CCC(=O)C[C@@H]1CC[C@@H]1[C@@H]2CC[C@]2(C)[C@@H](O)CC[C@@H]12`: the inhibition entry in data set [1] is “inactive”.
On to `COc1ccc(C(=O)Nc2ccc(N(C)S(C)(=O)=O)c(OCc3cc(OC)ccc3OC)c2)cc1`, for which the IC50 was 3.05 nM with U-87 MG, 3.13 nM with A 172, 1.57 nM in the data set on U-251 and 1.85 nM in the data set on T98G. In addition, the Activity result in data set [2] is recorded as “Non-Toxic”; in data set [3], “Non-Toxic”; in data set [4] it was “Toxic”; in data set [5] it was “Non-Toxic”; in data set [6] it was “Non-Toxic”; in data set [7], “Non-Toxic”. Moreover, the Activity result was “Non-Toxic” in data set [8]; “Non-Toxic” in data set [9]; “Non-Toxic” in data set [10]; “Non-Toxic” in data set [11]; “Toxic” in data set [12]; “Non-Toxic” in data set [13]. Besides, the Activity entry in [14] is given as “Toxic”; in data set [15], “Non-Toxic”; in [16], “Non-Toxic”; in data set [17], “Non-Toxic”; in data set [18] it was “Non-Toxic”; in [19] it was “Non-Toxic”.
`CCS(=O)(=O)Nc1ccc(NC(=O)c2ccc(OC)cc2)cc1OCc1cc(OC)ccc1OC`: the IC50 worked out at 6.74 nM in the data set with U-87 MG, 11.9 nM in the data set with A 172, 6.39 nM with U-251 and 4.87 nM in the data set with T98G. The Activity entry in data set [20], in [14] and in data set [21] was “Non-Toxic” throughout.
For the compound `CS(=O)(=O)Nc1ccc([N+](=O)[O-])cc1Oc1ccccc1` [NIMESULIDE], in data set [22], the pKa turned out to be 5.93.
As to `CCS(=O)(=O)N(C)c1ccc(NC(=O)c2ccc(OC)cc2)cc1OCc1cc(OC)ccc1OC`, the IC50 in the data set with U-87 MG came to 7.83 nM; in the data set on A 172, 8.21 nM; in the data set with U-251 it was 6.97 nM; with T98G it was 5.71 nM. The Activity result in data set [2] is listed as “Non-Toxic”; in [3], “Non-Toxic”; in [4], “Toxic”; in [5], “Non-Toxic”; in [6], “Non-Toxic”; in data set [7], “Non-Toxic”. The Activity result in data set [8] is reported as “Non-Toxic”; in data set [9], “Non-Toxic”; in data set [10], “Non-Toxic”; in data set [11], “Non-Toxic”; in data set [12], “Toxic”; in data set [13], “Non-Toxic”. Moreover, the Activity result in [14] is on record as “Toxic”; in data set [15] it was “Non-Toxic”; in [16], “Non-Toxic”; in data set [17], “Non-Toxic”; in data set [18], “Non-Toxic”; in data set [19], “Non-Toxic”.

Broadly, the IC50 is the concentration at which inhibition is half-maximal. For orientation: pKa means the pH at which an ionisable group is half protonated. The low end stands for a group that gives up its proton readily, the high end for a group that holds its proton tightly.
